Screening data as filed in PubChem.
ABCB6 inh MLPCN: blocks the human ABCB6 transporter | AID 602162 | Q9NP58 | K562-ABCB6 porphyrin accumulation, flow cytometry, 1 h; stronger effect = lower value | 360,000 compounds, 0.19% hits | fluorescence ratio to DMSO, % at 10 µM;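 active = fluorescence ratio to DMSO below 75%, the collection mean minus 3 SD; inconclusive = too few cells collected in the well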;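 note: signal is porphyrin accumulated inside mitochondria; 100% equals median channel fluorescence of DMSO control wells; lower ratio means ABCB6 inhibition with less porphyrin fluorescence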
p-CIP stab down: compounds decreasing mouse p/CIP protein stability | Q05BA5 | F442A p/CIP-EGFP cells, EGFP fluorescence, 16 h | decrease of EGFP signal, % at 10 µM | 290,000 compounds, 0.01% hits;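 active = EGFP signal decrease of at least 30% at 10 µM or well 3 SD below plate mean, unless failing retest; inactive = the rest, including hits failing retest or dose response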
V-ATPase pHluor: alters yeast V-ATPase proton transport; S. cerevisiae, pHLuorin cytosolic pH fluorescence; response, % at 10 µM; 350,000 compounds, 0.37% hits; in the data active = response mostly above about 7.3%, no sharp cut-off; inactive = mostly below about 5.4%; note: actives read high
Dynein transport: blocks dynein driven cargo transport along microtubules. AID 1381. 3617.4 mouse cells, GR-EGFP nuclear translocation imaging; test concentration mostly 20 µM; stimulated with dexamethasone, 1 µM; stronger effect = lower value. z-score, hits read low. 220,000 compounds, 0.47% hits;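 active = plate z-score of nuclear minus cytoplasmic receptor signal below a set negative limit, without overly bright fluorescence or cell loss, cut at about -3.5 in these data, passing the limit was not always enough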;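 note: z-score of nuclear minus cytoplasmic ring GR-EGFP intensity difference per well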
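Buffer or medium – tet-free medium with charcoal-stripped serum · Signal – automated 10x imaging of fixed Hoechst-stained cells · Also added – dexamethasone agonist, 1.0 µM final, for 30 min · Incubation – induction 48 h, compound 1 h, agonist 30 min · Read-out – GR-EGFP nuclear translocation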
KCC2 mod: modulators of human KCC2 chloride dependent transport. Q9H2X9. KCC2 cells, thallium flux FluoZin-2 fluorescence. B-score of Tl+ flux slope (higher = more flux/activation; lower = inhibition) at 10 µM. 190,000 compounds, 2.2% hits;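 active = thallium flux slope and its plate-corrected score both differing from the plate sample mean at a set confidence after two filtering rounds, in either direction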;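 note: slope of fluorescence scaled to starting intensity during 10 to 20 s after thallium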
KCC2 secondary: KCC2 (human) modulation, secondary assay. shares compounds with KCC2 mod. HEK293-KCC2, thallium flux, FluoZin2 fluorescence; stronger effect = higher value. normalised thallium flux (F/F0 slope) at 10 µM. 3,700 compounds, 15% hits. AID 1713;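 active = thallium flux slope above the same plate's solvent-only control mean plus 3 SD; inconclusive = the two replicate wells disagree; inactive = no significant difference from solvent-only control wells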
KCC2 bumet counter: bumetanide-insensitive thallium flux in KCC2 cells with ouabain, counter-screen; shares compounds with KCC2 mod; HEK293-KCC2 + bumetanide/ouabain, thallium flux FluoZin2; stronger effect = higher value; normalized thallium flux at 10 µM; 3,700 compounds, 49% hits; AID 1714;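 active = thallium entry rate above the same plate's blocked-transporter control wells by more than 3 SD; inconclusive = the two repeat wells disagree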;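 note: raw slope of fluorescence over initial fluorescence between 10 and 20 s after thallium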
KCC2 sec2: confirmation of human KCC2 transport modulators; shares compounds with KCC2 mod; HEK293-KCC2, thallium flux FluoZin2 fluorescence; actives lie on both sides; F/F0 rise rate, 10–20 s post-thallium; normalized thallium flux at 10 µM; 3,700 compounds, 23% hits;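 active = thallium flux slope more than 3 SD above or below the plate's solvent-only control mean, mostly below; inconclusive = the two repeat wells disagreed; inactive = no significant shift from solvent-only controls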;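 note: raw slope with 0.1% DMSO as baseline and bumetanide as block control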
HEK counter1: acts in parental HEK cells, KCC2 counter-screen. shares compounds with KCC2 mod. HEK293 parental cells, thallium flux FluoZin2, ouabain; baseline-ratio fluorescence slope, 10–20 s after thallium. thallium flux rate (normalised fluorescence) at 10 µM. 3,700 compounds, 46% hits. AID 1716;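 active = thallium flux rate significantly above the same plate's solvent-only control wells, beyond their mean plus 3 SD; inconclusive = the two replicate wells gave conflicting results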
KCC2 ouabain: modulates human KCC2 on retest with ouabain; 3,700 compounds, 48% hits; raw Tl+ flux slope (below DMSO = inhibition, above = activation) at 10 µM; shares compounds with KCC2 mod; AID 1717; HEK293-KCC2, thallium flux FluoZin2 fluorescence; bidirectional: low = inhibitor, high = activator;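 active = thallium flux slope beyond 3 SD from same-plate DMSO control mean in most replicates, usually higher, sometimes lower; inconclusive = repeat tests gave conflicting results; inactive = no significant difference from controls in most replicates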;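 note: slope of initial-normalized fluorescence between seconds 10 and 20 after thallium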
HEK293 Tl flux2: acts in parental HEK cells, second KCC2 counter-screen; shares compounds with KCC2 mod; HEK293 parental, thallium flux FluoZin-2 fluorescence slope; thallium flux slope at 10 µM; 3,700 compounds, 33% hits; AID 1718;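 active = thallium flux slope above the same plate's solvent-control mean plus 3 SD in both duplicate wells; inconclusive = duplicate wells that disagreed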;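 note: run without ouabain in cells lacking the KCC2 cotransporter; slope of fluorescence scaled to its starting value between 10 and 20 s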
* hit, by the source's call. The full list was thinned out, with hits kept by preference.

Results for CN(Cc1ccccc1)C(=O)c1csc(COCCO)n1 ?
ABCB6 inh MLPCN: 99

How did CCN(CC)CCSc1nc2ccccc2c(=S)n1-c1ccccc1 do in these assays?
p-CIP stab down: 2; Dynein transport: 1.9; KCC2 mod: 2.8*; KCC2 secondary: 0.01; KCC2 bumet counter: 0.0056; KCC2 sec2: 0.034; HEK counter1: 0.0086; KCC2 ouabain: 0.02; HEK293 Tl flux2: 0.011

What do the screens show for `O=C(NCCN=C1NS(=O)(=O)c2ccccc21)c1ccncc1`?
ABCB6 inh MLPCN: 95; p-CIP stab down: -7; V-ATPase pHluor: -4; Dynein transport: -0.84; KCC2 mod: 7*; KCC2 secondary: 0.011; KCC2 bumet counter: 0.0058; KCC2 sec2: 0.032; HEK counter1: inconclusive; KCC2 ouabain: 0.022; HEK293 Tl flux2: 0.01

Results for CCOC(=O)c1ccc(N2C(=O)Cc3ccccc3C2=O)cc1 ?
ABCB6 inh MLPCN: 95; p-CIP stab down: 3; V-ATPase pHluor: 1

Results for COCC(O)CSc1nc(C)[nH]c1[N+](=O)[O-] (stereo not given) ?
ABCB6 inh MLPCN: 100; p-CIP stab down: -3; V-ATPase pHluor: 7; Dynein transport: -0.26; KCC2 mod: -5.2*; KCC2 secondary: 0.016; KCC2 bumet counter: 0.0042; KCC2 sec2: 0.028; HEK counter1: 0.0072; KCC2 ouabain: 0.016; HEK293 Tl flux2: 0.0097

How did CN(C)c1ccc(P(=O)(OC2CCCCC2)C(O)c2ccncc2)cc1 (stereo not given) do in these assays?
ABCB6 inh MLPCN: 97; p-CIP stab down: 5; V-ATPase pHluor: 1; Dynein transport: -0.13; KCC2 mod: 0.88

What do the screens show for `Cc1c(/C=N/NC(=O)c2ccccc2O)c2ccccn2c1C(=O)c1ccc(F)cc1`?
ABCB6 inh MLPCN: 90; p-CIP stab down: -27; V-ATPase pHluor: 4; Dynein transport: 0.54; KCC2 mod: -3.8*; KCC2 secondary: 0.018; KCC2 bumet counter: inconclusive; KCC2 sec2: 0.03; HEK counter1: 0.0073; KCC2 ouabain: 0.014; HEK293 Tl flux2: 0.01

How did CCOc1ccc(CC(=NCCc2ccccc2)C2=C(O)CC(C)(C)CC2=O)cc1OCC do in these assays?
ABCB6 inh MLPCN: 90; p-CIP stab down: 6; V-ATPase pHluor: 7; Dynein transport: 0.16; KCC2 mod: -0.67

Results for O=C(/C=C/c1ccccc1)N1CCC(Cc2ccccc2)CC1 ?
ABCB6 inh MLPCN: 97; p-CIP stab down: 0; V-ATPase pHluor: 2; Dynein transport: 0.6; KCC2 secondary: 0.0068; KCC2 bumet counter: 0.006; KCC2 sec2: 0.027; HEK counter1: 0.0068; KCC2 ouabain: 0.014*; HEK293 Tl flux2: 0.01

Results for CC(=O)Nc1ccc(NC(=O)CCn2c(=S)oc3ccccc32)cc1 ?
ABCB6 inh MLPCN: 107; p-CIP stab down: -22; V-ATPase pHluor: 1; Dynein transport: 1.7; KCC2 mod: 0.72
